The source of these data is ChEMBL document CHEMBL1137497, “4-arylcyclohexylalanine analogs as potent, selective, and orally active inhibitors of dipeptidyl peptidase IV” (Bioorg Med Chem Lett, 2007).

Data set [1] in a line: Oral bioavailability in rat. The format is ADME, organism-based. The conditions noted are these: in vivo.
Data set [2] in a line: Plasma clearance in rat. The data set is classed as ADME, organism-based.
A short description of data set [3]: Half life in rat. The format is ADME, organism-based. The conditions noted are these: in vivo.
Data set [4] has as its target Dipeptidyl peptidase 8 (Homo sapiens, UniProt Q6V1X1). The data set is described as follows: Inhibition of human DPP8.
Data set [5] is described as follows: Plasma clearance in rat at 1 mg/kg, iv or 2 mg/kg, po. The format is ADME, organism-based. The essentials:
(§1)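 Pharmacokinetic parameters derived by noncompartmental analysis.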

The nature of data set [6]: Oral bioavailability in rat at 2 mg/kg. The format is ADME, organism-based. Particulars: in vivo. In outline: as §1
Data set [7] relates to Mus musculus. Nature of the data set: Reduction in glucose excursion in mouse at 0.1 mg/kg, po administered 60 mins prior to dextrose challenge by oral glucose tolerance test. The data set is classed as functional. More on the design: scale not given: the % may be the effect or the level left. The essentials: (§2)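 Single oral dose given 60 min before an oral dextrose challenge. Blood glucose was monitored, and glucose excursion was expressed as percent reduction relative to vehicle-dosed controls.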

Data set [8] concerns the target Voltage-gated inwardly rectifying potassium channel KCNH2 (Homo sapiens, UniProt Q12809). Nature of the data set: Inhibition of human ERG.
Data set [9] is described as follows: AUC in rat at 2 mg/kg, po. The format is ADME, organism-based. More on the design: dose 2 mg/kg, route oral. Particulars: plasma. In outline: as §1
Data set [10] in a line: Oral bioavailability in rhesus monkey at 2 mg/kg. The format is ADME, organism-based, Macaca mulatta. The conditions noted are these: in vivo. The essentials: as §1
A short description of data set [11]: Half life in dog at 0.5 mg/kg, po. The data set is classed as ADME, organism-based, Canis lupus familiaris. On the set-up: dose 0.5 mg/kg, route oral. Particulars: in vivo. In outline:
as §1

Data set [12] is described as follows: Plasma clearance in rhesus monkey at 1 mg/kg, iv or 2 mg/kg, po. The format is ADME, organism-based, Macaca mulatta. In outline: as §1
Data set [13] is described as follows: Cmax in rhesus monkey at 1 mg/kg, iv or 2 mg/kg, po. The data set is classed as ADME, organism-based, Macaca mulatta. Particulars: in vivo. In outline: as §1
Data set [14] in a line: Oral bioavailability in dog at 0.5 mg/kg. The format is ADME, organism-based, Canis lupus familiaris. Particulars: in vivo. The essentials:
as §1

A short description of data set [15]: Half life in rhesus monkey at 1 mg/kg, iv or 2 mg/kg, po. The format is ADME, organism-based, Macaca mulatta. Particulars: in vivo. The essentials: as §1
Data set [16] concerns Mus musculus. Nature of the data set: Reduction in glucose excursion in mouse at 0.03 mg/kg, po administered 60 mins prior to dextrose challenge by oral glucose tolerance test. The format is functional. More on the design: scale not given: the % may be the effect or the level left. The essentials: as §2
Data set [17] concerns Canis familiaris. The data set is described as follows: AUC in dog at 0.5 mg/kg, po. The data set is classed as ADME, organism-based, Canis lupus familiaris, Plasma. More on the design: dose 0.5 mg/kg, route oral. Particulars: in vivo. The essentials: as §1
The nature of data set [18]: Cmax in dog at 0.5 mg/kg, po. The data set is classed as ADME, organism-based, Canis lupus familiaris. More on the design: dose 0.5 mg/kg, route oral. The conditions noted are these: in vivo. The essentials:
as §1

A short description of data set [19]: Cmax in rat at 1 mg/kg, iv or 2 mg/kg, po. Particulars: in vivo. The data set is classed as ADME, organism-based. The essentials: as §1
Data set [20] is described as follows: AUC in rhesus monkey at 2 mg/kg, po. The data set is classed as ADME, organism-based, Macaca mulatta. On the set-up: dose 2 mg/kg, route oral. The conditions noted are these: plasma. In outline:
as §1

Data set [21] can be described thus: Half life in rat at 1 mg/kg, iv or 2 mg/kg, po. The format is ADME, organism-based. The conditions noted are these: in vivo. In outline:
as §1

For data set [22], the target named is Dipeptidyl peptidase 9 (Homo sapiens, UniProt Q86TI2). Nature of the data set: Inhibition of human DPP9.
Sequence of Dipeptidyl peptidase 9 (Q86TI2 whole entry): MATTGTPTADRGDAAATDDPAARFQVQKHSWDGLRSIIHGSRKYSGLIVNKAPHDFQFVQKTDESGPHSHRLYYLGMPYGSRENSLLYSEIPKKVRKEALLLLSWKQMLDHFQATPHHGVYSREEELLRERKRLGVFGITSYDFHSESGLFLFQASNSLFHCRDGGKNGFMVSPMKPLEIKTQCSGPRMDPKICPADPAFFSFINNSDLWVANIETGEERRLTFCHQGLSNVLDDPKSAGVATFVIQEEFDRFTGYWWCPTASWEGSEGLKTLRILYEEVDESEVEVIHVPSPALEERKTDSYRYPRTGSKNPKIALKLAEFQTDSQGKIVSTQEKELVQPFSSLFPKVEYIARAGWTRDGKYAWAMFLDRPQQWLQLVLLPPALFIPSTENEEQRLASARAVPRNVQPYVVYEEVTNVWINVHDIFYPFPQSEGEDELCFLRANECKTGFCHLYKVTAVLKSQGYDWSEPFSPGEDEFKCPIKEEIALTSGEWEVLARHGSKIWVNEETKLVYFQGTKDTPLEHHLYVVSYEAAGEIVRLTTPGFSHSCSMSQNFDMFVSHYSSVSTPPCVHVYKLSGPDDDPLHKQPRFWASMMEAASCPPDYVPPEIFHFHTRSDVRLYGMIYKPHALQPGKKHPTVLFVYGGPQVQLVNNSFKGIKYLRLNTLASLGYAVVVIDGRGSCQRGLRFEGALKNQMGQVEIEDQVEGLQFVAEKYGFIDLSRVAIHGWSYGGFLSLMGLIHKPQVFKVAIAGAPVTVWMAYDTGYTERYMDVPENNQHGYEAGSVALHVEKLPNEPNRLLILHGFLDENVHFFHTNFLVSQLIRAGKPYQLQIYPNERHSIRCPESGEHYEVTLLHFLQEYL

Molecules are shown by their SMILES. Some results are limits rather than exact numbers.

Sequence of Voltage-gated inwardly rectifying potassium channel KCNH2 (Q12809 whole entry): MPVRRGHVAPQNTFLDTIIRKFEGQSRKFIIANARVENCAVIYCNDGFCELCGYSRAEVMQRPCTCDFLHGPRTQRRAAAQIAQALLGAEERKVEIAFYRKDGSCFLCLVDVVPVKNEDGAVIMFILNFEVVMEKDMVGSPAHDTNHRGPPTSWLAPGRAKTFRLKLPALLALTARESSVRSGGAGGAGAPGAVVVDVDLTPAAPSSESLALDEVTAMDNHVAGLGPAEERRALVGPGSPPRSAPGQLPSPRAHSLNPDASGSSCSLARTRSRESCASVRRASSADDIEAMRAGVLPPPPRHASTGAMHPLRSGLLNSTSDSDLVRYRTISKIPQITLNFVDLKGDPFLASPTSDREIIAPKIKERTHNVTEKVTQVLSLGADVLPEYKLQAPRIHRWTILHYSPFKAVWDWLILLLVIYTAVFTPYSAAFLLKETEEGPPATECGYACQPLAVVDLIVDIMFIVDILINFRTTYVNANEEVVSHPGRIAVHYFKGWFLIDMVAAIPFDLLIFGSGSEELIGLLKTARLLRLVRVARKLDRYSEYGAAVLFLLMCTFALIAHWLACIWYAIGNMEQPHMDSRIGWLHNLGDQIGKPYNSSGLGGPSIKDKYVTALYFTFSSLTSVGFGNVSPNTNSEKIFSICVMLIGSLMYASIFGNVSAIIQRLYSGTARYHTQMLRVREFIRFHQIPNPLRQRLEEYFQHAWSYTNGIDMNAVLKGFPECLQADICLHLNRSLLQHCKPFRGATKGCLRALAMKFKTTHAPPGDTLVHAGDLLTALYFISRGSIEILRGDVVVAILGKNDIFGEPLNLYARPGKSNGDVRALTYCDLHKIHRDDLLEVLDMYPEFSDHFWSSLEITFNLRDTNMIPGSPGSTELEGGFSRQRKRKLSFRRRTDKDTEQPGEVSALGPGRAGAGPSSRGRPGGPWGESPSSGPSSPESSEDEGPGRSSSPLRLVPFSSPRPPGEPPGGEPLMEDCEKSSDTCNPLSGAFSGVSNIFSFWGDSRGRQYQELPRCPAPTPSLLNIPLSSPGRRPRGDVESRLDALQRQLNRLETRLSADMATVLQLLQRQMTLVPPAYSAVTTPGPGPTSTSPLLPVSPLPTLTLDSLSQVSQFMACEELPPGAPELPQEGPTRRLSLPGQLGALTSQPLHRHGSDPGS
Sequence of Dipeptidyl peptidase 8 (Q6V1X1 whole entry): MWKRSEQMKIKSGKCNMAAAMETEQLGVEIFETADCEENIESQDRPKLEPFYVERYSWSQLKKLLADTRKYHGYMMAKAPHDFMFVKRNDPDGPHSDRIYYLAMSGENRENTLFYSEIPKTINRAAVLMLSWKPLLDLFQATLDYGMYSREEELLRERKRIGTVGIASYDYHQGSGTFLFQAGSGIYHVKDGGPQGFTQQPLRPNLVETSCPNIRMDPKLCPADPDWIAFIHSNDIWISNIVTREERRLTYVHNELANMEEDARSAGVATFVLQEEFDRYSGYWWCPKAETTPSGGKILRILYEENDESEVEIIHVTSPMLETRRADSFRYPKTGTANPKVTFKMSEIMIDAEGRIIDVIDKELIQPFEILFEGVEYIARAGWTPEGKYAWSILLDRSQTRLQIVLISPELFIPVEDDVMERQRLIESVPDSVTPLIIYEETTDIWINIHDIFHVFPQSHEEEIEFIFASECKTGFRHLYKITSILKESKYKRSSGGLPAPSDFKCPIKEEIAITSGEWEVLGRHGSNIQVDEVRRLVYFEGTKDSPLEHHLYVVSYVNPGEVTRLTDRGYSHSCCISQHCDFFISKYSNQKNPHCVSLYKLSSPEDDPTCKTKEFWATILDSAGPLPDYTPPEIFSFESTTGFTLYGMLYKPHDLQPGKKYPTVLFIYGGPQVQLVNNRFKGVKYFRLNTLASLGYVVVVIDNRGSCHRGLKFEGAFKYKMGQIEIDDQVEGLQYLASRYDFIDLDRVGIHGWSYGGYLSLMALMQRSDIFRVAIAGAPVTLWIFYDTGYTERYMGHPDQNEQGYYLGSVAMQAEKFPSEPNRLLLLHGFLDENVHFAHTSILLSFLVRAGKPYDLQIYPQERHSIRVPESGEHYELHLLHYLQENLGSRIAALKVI

As to `CN(C)C(=O)[C@@H]([C@H]1CC[C@H](c2cccc3ncnn32)CC1)[C@H](N)C(=O)N1CCC(F)(F)C1`, the bioavailability (as a rule, dose-corrected exposure relative to a reference, in per cent) in data set [1] stood at 98%. The molecule further gave a clearance in [2] of 40 mL/min/kg. Further, the half-life – broadly, how long it takes for the measured level to halve – in [3] was 2.9 h.
As to `CN(C)C(=O)[C@@H]([C@H]1CC[C@H](c2cccc3ncnn32)CC1)[C@H](N)C(=O)N1CC[C@H](F)C1`, in data set [1], the bioavailability amounted to 31%. Further, the half-life in data set [3] was 0.54 h.
With `COc1cc([C@H]2CC[C@@H]([C@H](C(=O)N(C)C)[C@H](N)C(=O)N3CCC(F)(F)C3)CC2)nc(OC)n1`, in data set [4], the IC50 – broadly, the concentration that gives 50% inhibition – is more than 100 µM.
`C[C@@H](c1ccc(-c2ccc(F)cc2)cc1)[C@H](N)C(=O)N1CC[C@H](F)C1` had a clearance in data set [5] of 8.6 mL/min/kg. For the same molecule, in [6], the bioavailability came to 85%.
The molecule `COc1cc([C@H]2CC[C@H]([C@H](C(=O)N(C)C)[C@H](N)C(=O)N3CCC(F)(F)C3)CC2)nc(OC)n1` yielded a 50% inhibitory concentration (IC50) in data set [4] of more than 100 µM.
In data set [5], `CN(C)C(=O)[C@@H](c1ccc(-c2ccc3ncnn3c2)cc1)[C@H](N)C(=O)N1CC[C@H](F)C1` showed a clearance of 7 mL/min/kg.
As to `CN(C)C(=O)[C@@H](c1ccc(-c2ccc(F)cc2)cc1)[C@H](N)C(=O)N1CC[C@H](F)C1`, in data set [7], the Activity is reported as 21%. Also, the clearance in [5] came out at 4.8 mL/min/kg.
`CN(C)C(=O)[C@@H]([C@H]1CC[C@H](c2ccc3ncnn3c2)CC1)[C@H](N)C(=O)N1CCC(F)(F)C1`: the IC50 in data set [8] was more than 90 µM. Moreover, the AUC (usually the area under the concentration-time curve, a measure of exposure) in data set [9] was 4.4 µM·h; in data set [17] it was 46 µM·h; in [20], 6.5 µM·h. Also, the results for the bioavailability in [10], in [14] and in data set [6] were 97%, 100% and 63%, respectively. Moreover, the half-life is 3.9 h in [11], 4.1 h in [15] and 4.1 h in data set [21]. The clearance in data set [12] is 5.6 mL/min/kg; in data set [5], 5.3 mL/min/kg. The Cmax (usually the maximum level reached in the sampled fluid or tissue) in data set [13] came out at 2.8 µM; in data set [18] it was 16 µM; in [19], 3.3 µM. In data set [16], this molecule returned an Activity of 23%.
With `CC(=O)N[C@H]1CC[C@H]([C@H](C)[C@H](N)C(=O)N2CC[C@H](F)C2)CC1`, the IC50 in data set [8] and in [22] was more than 100 µM throughout. The same molecule showed an Activity in data set [7] of 26%. Also, in data set [5], the clearance came out at 42 mL/min/kg. In data set [6], this molecule had a bioavailability of 56%.
